Activity calls are given as the source filed them. The rule behind the calls is not given here.
Experiments:
BL21-DE3 [1] = assay: Potency index, ratio of SPAA IC50 to compound IC50 for Mycobacterium tuberculosis PTPB expressed in Escherichia coli BL21/DE3 cells
[2] = Inhibition of Mycobacterium tuberculosis PTPB expressed in Escherichia coli BL21/DE3 cells using pNPP as substrate after 5 mins by spectrophotometry
[3] = Reversible competitive inhibition of Mycobacterium tuberculosis PTPB expressed in Escherichia coli BL21/DE3 cells using pNPP as substrate after 5 mins
BL21-DE3 [4] = assay: Inhibition of Mycobacterium tuberculosis PTPB expressed in Escherichia coli BL21/DE3 cells using pNPP as substrate at 200 uM after 5 mins by spectrophotometry
In short: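 Single-point screen: the test compound is present at 200 μM in the assay (a compound concentration, not a substrate level). The read-out is phosphatase-catalysed hydrolysis of para-nitrophenyl phosphate.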

Structure (SMILES) | Ratio IC50 (BL21-DE3 [1]) | IC50 [2] | Ki [3] | inhibition (BL21-DE3 [4])
CCCNC(=O)C(c1ccccc1)S(=O)(=O)O (racemic) | 11 | 16 µM |  | 
O=C(Nc1ccccc1)C(c1ccccc1)S(=O)(=O)O (racemic) | 180 | 1 µM |  | 
O=C(C(c1ccccc1)S(=O)(=O)O)N1CCC(Cc2ccccc2)CC1 (racemic) |  | 0.04 µM |  | 
O=C(NC1CC1)C(c1ccccc1)S(=O)(=O)O (racemic) | 32 | 5.6 µM |  | 
NC(=O)C(c1ccccc1)S(=O)(=O)O (configuration not stated) |  | 180 µM | 73.4 µM | 
NC(=O)c1ccncc1 |  |  |  | inactive
O=C(C(c1ccccc1)S(=O)(=O)O)N1CCCCC1 (racemic) | 180 | 0.95 µM |  | 
